Among the data in the array DNA melting data of Ke et al. (doi:10.1101/2024.01.08.574731) are Tm and folding enthalpy values, retold here.

Data set [1] can be described thus: melting temperature; fluorescence melt of hairpins on a sequencing array, two-state fit, raised by 9.35 °C to match UV melts. To be noted: sodium 0.088 M. The procedure, abridged: (§1)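 With Cy3 and quencher oligos annealed, library hairpins on a sequenced MiSeq flow cell were imaged for Cy3 fluorescence in 50 mM Na-HEPES pH 8.0, 25 mM NaCl, in 2.5 °C steps up to 60 °C. Melting temperature and folding enthalpy were derived from bootstrapped two-state fits of signals normalised to pre-quench Cy3 and to control constructs. Four replicates were combined by inverse variance, with fitted temperatures raised by 9.35 °C to match UV melts.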

Data set [2] is described as follows: folding enthalpy; higher = less favourable; fluorescence melt of hairpins on a sequencing array, two-state fit. To be noted: sodium 0.088 M. The procedure, abridged:
as §1

On to GCGTCGCGAAAGCTAAGC ((.(.((....)).).)), for which, in data set [1], the Tm is 51.4 °C. For the same sequence, the folding enthalpy in data set [2] was -20.2 kcal/mol.
For GCCGATGCGAAAGCAGGC (((..(((....)))))) the same measures were 58.5 °C and -20.1 kcal/mol.
For GAGGCTGGAAACAGCCCC (.(((((....))))).) the same measures were 46.1 °C and -8.68 kcal/mol.
For GTACAACCGAAAGGTTAC (((..(((....)))))) the same measures were 29.8 °C and -10.7 kcal/mol.
Consider GGTTTCGAAAGAAAACC ((((((....))).))), for which the Tm in data set [1] stood at 46.4 °C. In addition, the folding enthalpy in data set [2] is -25.7 kcal/mol.
As for GGGATAACGAAAGTTCCC (((..(((....)))))), in data set [1], the Tm came to 42.4 °C. In data set [2], the folding enthalpy is -26.7 kcal/mol.
The matching figures for GCTCGGCGAAAGCACAGC (((..((....))..))): 51.2 °C and -12.2 kcal/mol.
The matching figures for GGCGTCGAAAGACAGCC ((((((....))).))): 63.7 °C and -34.3 kcal/mol.
For the sequence GTGTTAGGAAACTGACAC ((((.((....)).)))), the Tm in data set [1] amounted to 46.1 °C. Moreover, in data set [2], the folding enthalpy is -33.8 kcal/mol.
For GATCGGGGAAACCTGATC ((((.((....)).)))) the same measures were 49.2 °C and -43.8 kcal/mol.
For GGGATTCGAAAGAACCC (((.(((....)))))) the same measures were 47.1 °C and -25.5 kcal/mol.
For CGTTAGAAATAACG (((((....))))) the same measures were 37 °C and -20.5 kcal/mol.
In the case of GTATTTCGAAAGAATTAC (((.(((....))).))), the Tm in data set [1] stood at 33.3 °C. Also, in data set [2], the folding enthalpy was -28.3 kcal/mol.
The matching figures for GCTAAGCGAAAGCTCCGC ((..(((....)))..)): 26.9 °C and -10.6 kcal/mol.
For GATCCCGAAAGGGCATC ((((((....))).))) the same measures were 42.1 °C and -17 kcal/mol.
The matching figures for GAGGCCGAAAGGCATCTC ((((((....)))..))): 68.4 °C and -17.1 kcal/mol.
Take GCTGATGGAAACACCAGC ((((.((....)).)))): the Tm in data set [1] came out at 45.9 °C. The folding enthalpy in data set [2] was -30.8 kcal/mol.
The matching figures for GTTCACCCGAAAGGGAAC (((..(((....)))))): 37.2 °C and -14.3 kcal/mol.
On to GCAGAGCGAAAGCGCAGC ((.(.((....)).).)), for which the Tm in data set [1] is 59.6 °C. In addition, in data set [2], the folding enthalpy was -19.6 kcal/mol.
The matching figures for GATCACGAAAGTGCATC ((((((....))).))): 42.8 °C and -21.4 kcal/mol.
With GTTACTCGAAAGAGCAAC (((.(((....))).))), in data set [1], the Tm amounted to 43.3 °C. In addition, the folding enthalpy in data set [2] was -27.5 kcal/mol.
For GCTACGCGAAAGCTTAGC ((((.((....)).)))) the same measures were 55.4 °C and -20.8 kcal/mol.
With GATCGTATGTACGATC ((((((....)))))), the Tm in data set [1] was 56.8 °C. Moreover, the folding enthalpy in data set [2] is -37.7 kcal/mol.
The matching figures for CGTAACGGAAACGTCACG (((.(((....))).))): 41.9 °C and -31.7 kcal/mol.
The matching figures for GTAAGGAAACTTAC (((((....))))): 37.9 °C and -14.3 kcal/mol.
For GATCCTAGGCAGGATC ((((((....)))))) the same measures were 53.3 °C and -35.4 kcal/mol.
With GATCCAACTTGGATC ((((((...)))))), the Tm in data set [1] amounted to 51.2 °C. Moreover, the folding enthalpy in data set [2] is -29 kcal/mol.
As for GATCGAGTATTCGATC ((((((....)))))), the Tm in data set [1] came to 59.2 °C. For the same sequence, the folding enthalpy in data set [2] is -40 kcal/mol.
On to GATCCTTTCCAGGATC ((((((....)))))), for which, in data set [1], the Tm was 51.7 °C. Also, in data set [2], the folding enthalpy is -46.1 kcal/mol.
The matching figures for GGCCACGGAAACGCGACC ((.(.((....)).).)): 36.7 °C and -25.8 kcal/mol.
The matching figures for GCGAAGCGAAAGCTGCGC (((.(((....))).))): 67.7 °C and -23.6 kcal/mol.
Take GATCTGGGAAACTAGATC (((((.(....).))))): in data set [1], the Tm amounted to 42.4 °C. Further, the folding enthalpy in data set [2] is -32.2 kcal/mol.
The matching figures for GGATTAGAAATAATCC ((((((....)))))): 42.8 °C and -29.3 kcal/mol.
Turning to GAGAAGCGAAAGCTCCTC (((.(((....))).))), in data set [1], the Tm is 45.1 °C. Also, the folding enthalpy in data set [2] was -21.7 kcal/mol.
The matching figures for GGTCCACCGAAAGGTACC (((..(((....)))))): 29.2 °C and -11.9 kcal/mol.
The matching figures for GTGTGTGGAAACACATAC ((.((((....)))).)): 50 °C and -20.3 kcal/mol.
For GCCTACGAAAGTATCGGC ((((((....)))..))) the same measures were 40.6 °C and -24.7 kcal/mol.
